Reference: ChEMBL document CHEMBL1156875, “Anti-influenza drug discovery: structure-activity relationship and mechanistic insight into novel angelicin derivatives” (J Med Chem, 2010)
Calls of active or inactive are those of the source. The rule behind the calls is not given here.

Experiments:
Influenza A virus [1] = assay: Antiviral activity against human influenza A virus A/WSN/33 (H1N1) in MDCK cells assessed as reduction of M1 protein by immunofluorescence microscopic analysis; type: functional, organism-based; settings: A/WSN/1933(H1N1)
Procedure, shortened: (§1)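 Influenza-infected MDCK cells examined by immunofluorescence microscopy with anti-dsRNA, anti-NP and anti-M1 antibodies to visualise viral RNA and proteins.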

Influenza A virus [2] = assay: Antiviral activity against human influenza A virus A/WSN/33 (H1N1) in MDCK cells assessed as reduction of virus-induced cytopathic effect; type: functional, organism-based; settings: A/WSN/1933(H1N1)
Procedure, shortened: (§2)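 MDCK cells (1.1 × 10^5 cells/mL in DMEM + 10% FBS) grown 24-30 h at 37 C to about 90% confluency. Virus (100 TCID50) premixed with serially diluted compound, adsorbed 1 h at 37 C. Overlay of serum-free DMEM with trypsin 2.5 μg/mL and 0.1% DMSO, then 72 h at 37 C. Formaldehyde fixation, crystal violet stain, A570. IC50 = 50% CPE reduction versus virus control. Triplicate, at least two runs.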

Influenza A virus [3] = assay: Antiviral activity against human influenza A virus A/WSN/33 (H1N1) in MDCK cells assessed as reduction of plaque formation at 20 nM; type: functional, A/WSN/1933(H1N1); parameters: scale not given: the % may be the effect or the level left
Procedure, shortened: (§3)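 Six-well MDCK monolayers (5.5 × 10^5 cells/well, overnight) infected with about 125 PFU/well of A/WSN/33 with or without compound, adsorbed 1 h at 37 C, then washed with HBSS. Agarose 0.3% overlay in trypsin-containing serum-free medium carrying the same compound level, 48 h at 37 C, 5% CO2. Fixed, crystal violet stained, plaques counted relative to virus control.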

Influenza A virus [4] = assay: Antiviral activity against human influenza A virus A/WSN/33 (H1N1) in MDCK cells assessed as reduction of plaque formation at 100 nM; type: functional, organism-based; settings: A/WSN/1933(H1N1); procedure, shortened: as §3
[5] = Cytotoxicity against MDCK cells after 72 hrs; type: cell-based, Canis lupus familiaris; settings: dog
Procedure, shortened: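 Uninfected MDCK monolayers (seeded at 1.1 × 10^5 cells/mL, grown 24-30 h to about 90% confluency) exposed to graded compound concentrations for 72 h at 37 C. Read by formaldehyde fixation, 0.1% crystal violet staining and absorbance at 570 nm. CC50 = concentration reducing viability to 50% of control. Triplicate, repeated at least twice.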

Influenza A virus [6] = assay: Antiviral activity against human influenza A virus A/TW/141/04 (H1N1) in MDCK cells assessed as reduction of virus-induced cytopathic effect; type: functional, organism-based; procedure, shortened: as §2
Influenza A virus [7] = assay: Antiviral activity against human influenza A virus A/TW/3446/04 (H3N2) in MDCK cells assessed as reduction of virus-induced cytopathic effect; type: functional, organism-based; procedure, shortened: as §2
Influenza B virus [8] = assay: Antiviral activity against human influenza B virus B/TW/710/05 in MDCK cells assessed as reduction of virus-induced cytopathic; type: functional, organism-based; settings: B/TW/710/05, MDCK; procedure, shortened: as §2
Influenza B virus [9] = assay: Antiviral activity against human influenza B virus B/TW/70325/05 in MDCK cells assessed as reduction of virus-induced cytopathic; type: functional, organism-based; settings: B/TW/70325/05, MDCK; procedure, shortened: as §2
Influenza B virus [10] = assay: Antiviral activity against human influenza B virus B/TW/99/07 in MDCK cells assessed as reduction of virus-induced cytopathic; type: functional, organism-based; settings: B/TW/99/07, MDCK; procedure, shortened: as §2
Influenza A virus [11] = assay: Antiviral activity against human influenza A virus A/WSN/33 (H1N1) in MDCK cells assessed as prevention of progeny formation up to 4 hrs by time-of-addition study; type: functional, organism-based; settings: A/WSN/1933(H1N1)
Procedure, shortened: (§4)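 MDCK (2.4 × 10^5 cells/well, six-well) infected at MOI 0.001 on ice for 1 h, washed, fresh medium set as 0 h pi. Compound at 1 μM present only during −1 to 0, 0-2, 2-4, 4-6 or 6-8 h, then washed off. Incubated in fresh medium to 12 h pi; supernatant virus yield titrated by plaque assay.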

Influenza A virus [12] = assay: Antiviral activity against human influenza A virus A/WSN/33 (H1N1) in MDCK cells assessed as prevention of progeny formation after 4 to 8 hrs by time-of-addition study; type: functional, organism-based; settings: A/WSN/1933(H1N1); procedure, shortened: as §4
Influenza A virus [13] = assay: Antiviral activity against human influenza A virus A/WSN/33 (H1N1) assessed as inhibition of guinea pig red blood cells at 25 uM by hemagglutinination inhibition assay; type: functional, organism-based; settings: A/WSN/1933(H1N1)
Procedure, shortened: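 Hemagglutination inhibition format: A/WSN/33 attachment to guinea pig red blood cells tested with compound at 25 μM.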

Influenza A virus [14] = assay: Antiviral activity against human influenza A virus A/WSN/33 (H1N1) in MDCK cells assessed as reduction of dsRNA by immunofluorescence microscopic analysis; type: functional, organism-based; settings: A/WSN/1933(H1N1); procedure, shortened: as §1
Influenza A virus [15] = assay: Antiviral activity against human influenza A virus A/WSN/33 (H1N1) in MDCK cells assessed as reduction of NP protein by immunofluorescence microscopic analysis; type: functional, organism-based; settings: A/WSN/1933(H1N1); procedure, shortened: as §1

Compound: Cc1cc(=O)oc2c1ccc1oc(C(=O)c3cccs3)c(-c3ccccc3)c12
- Activity (Influenza A virus [1]): Active
- IC50 (Influenza A virus [2]): 70 nM
- Activity (Influenza A virus [3]): 50%
- Activity (Influenza A virus [4]): Active
- CC50 at 72 h [5]: > 25000 nM
- IC50 (Influenza A virus [6]): 90 nM
- IC50 (Influenza A virus [7]): 150 nM
- IC50 (Influenza B virus [8]): 90 nM
- IC50 (Influenza B virus [9]): 90 nM
- IC50 (Influenza B virus [10]): 40 nM
- Activity (Influenza A virus [11]): Active
- Activity (Influenza A virus [12]): inactive
- Activity (Influenza A virus [13]): inactive
- Activity (Influenza A virus [14]): Active
- Activity (Influenza A virus [15]): Active
